# Screening data from PubChem BioAssay.
# Arrestin-AP2 inh: inhibitors of human beta-arrestin and AP2 interaction | 340,000 tested, 0.31% active | FITC-arrestin peptide / GST-AP2 beads, flow cytometry; AP2 beta2 appendage carries R879A mutation | inhibition, % at 10 µM;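 active means inhibition above a set limit, near 3 SD of compounds lacking own fluorescence, cut at about 54% in these data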;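 further: plate controls were DMSO wells for no effect and 5 µM unlabelled arrestin peptide for full effect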
#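 Test system: GST-tagged AP2 beta2-adaptin appendage (R879A) on 4 µm glutathione beads; also added: fluorescein-tagged arrestin peptide at 50 nM final; timing: 12 min plus 1 h, RT; signal: flow cytometry, FL1 (488/535 nm); read-out: percent drop in bead-associated FITC signal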
# MEKK2wt PB1 HTS: raises or lowers MEK5 binding to wildtype human MEKK2 PB1 domain | Q9Y2U5 | bead flow cytometry, Alexa488-MEK5 binding to MEKK2 WT; actives lie on both sides | binding response (% of control), % at 10 µM | 290,000 tested, 1.1% active | AID 1531; in the data active means binding response below about 67% or above about 130%
# MEKK2mut PB1 HTS: signal of MEK5 binding to mutant human MEKK2 PB1 domain; percent response, % at 10 µM; bead flow cytometry, Alexa488-MEK5 binding to MEKK2 mutant; AID 1530; 290,000 tested, 0.35% active; in the data active means percent response above about 24%, passing the limit was not always enough
# MEKK3 PB1 HTS: raises or lowers MEK5 binding to the human MEKK3 PB1 domain. 290,000 tested, 1.4% active. bead-based flow cytometry, Alexa488-MEK5 binding to MEKK3; actives lie on both sides; 0 = blocked by unlabeled MEK5, 100 = vehicle. Q99759. binding response (% of control), % at 10 µM;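 active means binding response more than 3 SD above or below the average of its plate-row segment, actives on both sides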;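 further: Alexa488 bead fluorescence after subtracting the streptavidin-only scavenger bead signal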
# Target sequence (Q99759 whole entry, looked up, the tested form may be a part): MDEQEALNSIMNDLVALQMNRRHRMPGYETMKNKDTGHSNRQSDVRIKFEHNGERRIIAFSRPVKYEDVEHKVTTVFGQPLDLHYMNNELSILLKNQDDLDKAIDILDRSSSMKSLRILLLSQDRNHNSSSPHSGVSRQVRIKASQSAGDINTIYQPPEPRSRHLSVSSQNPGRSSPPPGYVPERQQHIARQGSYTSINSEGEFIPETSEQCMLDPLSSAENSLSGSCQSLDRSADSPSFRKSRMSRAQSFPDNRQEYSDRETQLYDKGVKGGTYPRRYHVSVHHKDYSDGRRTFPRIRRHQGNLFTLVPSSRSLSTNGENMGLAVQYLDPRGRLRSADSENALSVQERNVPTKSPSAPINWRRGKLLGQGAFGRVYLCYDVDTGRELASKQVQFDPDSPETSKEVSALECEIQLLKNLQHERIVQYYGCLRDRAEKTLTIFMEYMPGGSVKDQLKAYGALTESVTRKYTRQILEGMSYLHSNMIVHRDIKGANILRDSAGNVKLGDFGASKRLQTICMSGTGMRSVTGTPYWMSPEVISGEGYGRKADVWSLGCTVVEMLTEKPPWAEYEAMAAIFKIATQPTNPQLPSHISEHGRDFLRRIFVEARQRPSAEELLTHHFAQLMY
# MEKK2wt confirm: raises or lowers MEK5 binding to wildtype human MEKK2, retest. shares compounds with MEKK3 PB1 HTS. bead flow cytometry, Alexa488-MEK5 binding to MEKK2 WT; actives lie on both sides. binding response (% of control), % at 10 µM. 5,900 tested, 2.4% active. AID 1892; in the data active means binding response below about 16% or above about 210%; inactive means in between
# MEKK2mut confirm: signal of MEK5 binding to mutant human MEKK2, retest | AID 1893 | bead flow cytometry, Alexa488-MEK5 binding to MEKK2 mutant | percent response, % at 10 µM | shares compounds with MEKK3 PB1 HTS | 5,900 tested, 2% active; in the data active means percent response mostly above about 71%, no sharp cut-off; inactive means mostly below about 38%;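 further: higher means compound restores mutant binding toward wildtype level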
# MEKK3-MEK5 inh: MEKK3-MEK5 PB1 inhibition, single concentration confirmation; shares compounds with MEKK3 PB1 HTS; bead flow cytometry, Alexa488-MEK5 binding to MEKK3; active compounds read low; binding response (% of control), % at 10 µM; 5,900 tested, 1.8% active;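 active means binding response below 72% of control, or above a set upper limit, though filed actives all read lower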;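 further: 100% = DMSO only wells and 0% = binding blocked by excess unlabeled MEK5; lower values mean stronger disruption of MEK5 binding to MEKK3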
# An asterisk follows results filed as active; nt = no result given; [ ] = remark or other dose. Hits are enriched below; roughly 2.3% of the tested compounds scored in any of these assays.
SMILES,Arrestin-AP2 inh,MEKK2wt PB1 HTS,MEKK2mut PB1 HTS,MEKK3 PB1 HTS,MEKK2wt confirm,MEKK2mut confirm,MEKK3-MEK5 inh
Cc1nn(CC(=O)c2ccc(Br)s2)c(C)c1[N+](=O)[O-],-13,50,-11,46*[inhibitor],86,-11,89
CCOC(=O)N1CCN(Cc2ccc3ccccc3c2)CC1,9,107,1,105,nt,nt,nt
CCCN1CCC(=NNC(=O)CSc2cc(C)c(Br)cc2C)CC1,3,111,1,136*,115,7,104
O=C(Nc1ccccc1N1CCCC1)c1cc(S(=O)(=O)N2CCOCC2)ccc1Cl,31,nt,nt,nt,nt,nt,nt
Cc1nc2cc(NC(=O)N3CC4(C)CC3CC(C)(C)C4)ccc2n1C (stereo not given),-1,-2.0*[inhibitor],-29,2.0*[inhibitor],106,4,101
CCN1/C(=C/c2ccc3cc(C)ccc3[n+]2CC)Sc2ccccc21,4,14*[inhibitor],-7,68,39,-26,81
CCOC(=O)C1CCCN(S(=O)(=O)c2cccs2)C1 (stereo not given),10,114,7,122*,97,-7,97
Cc1ccc(C)n1-c1nnc(N2CCC(C(=O)NCCCN3CC(C)CC(C)C3)CC2)s1 (stereo not given),-8,102,0,101,nt,nt,nt
Cc1ccc(SCCC(=O)NCC2CCCO2)cc1 (stereo not given),3,1.0*[inhibitor],-39,2.0*[inhibitor],96,1,102
CCOc1ccc(Br)cc1S(=O)(=O)NCc1ccncc1,18,103,1,103,nt,nt,nt
CCOc1cccc2sc(N(CCN(CC)CC)C(=O)c3ccc(S(=O)(=O)N4CCCC4)cc3)nc12,2,128,16,104,nt,nt,nt
Cc1cc(NC(=O)CC#N)n(-c2nc3ccccc3[nH]2)n1,10,97,4,100,nt,nt,nt
CCc1cc[n+](CC(=O)Nc2ccc(Cl)cc2Cl)cc1,36,4.0*[inhibitor],-4,3.0*[inhibitor],108,4,101
O=C(NC1CCCCC1)NC1CCN(CC(=O)N2CCOCC2)CC1,2,2.0*[inhibitor],-15,2.0*[inhibitor],101,-1,103
O=C1NC(c2ccccc2)N=C2Oc3ccccc3C=C12 (stereo not given),30,nt,nt,nt,nt,nt,nt
COc1ccc(C[C@H]2CN3C(=NC[C@@H]3Cc3ccccc3)N2CCNC(=O)c2ccc(C)c(Br)c2)cc1,-6,271*,132*,109,200,56,102
COc1ccccc1C(=O)N/C(=C\c1ccc(Br)cc1)C(=O)NCCO,-3,126,6,129*,106,9,106
Cc1ccc(NC(=O)c2nc[nH]c2C(=O)N2CCC(C)CC2)cc1,11,97,3,99,nt,nt,nt
CCCC(C)n1[nH]c(=O)cc1N (stereo not given),-2,96,-3,92,nt,nt,nt
O=C(Nc1ccncc1)c1cccc(S(=O)(=O)N2CCCC2)c1,-2,101,2,102,nt,nt,nt
O=C(NC(NC(=S)Nc1ccc(Cl)cc1Cl)C(Cl)(Cl)Cl)c1cccc([N+](=O)[O-])c1 (stereo not given),8,145*,14,141*,131,17,111
COc1ccc(S(=O)(=O)NC2CC2)cc1Br,4,101,1,99,nt,nt,nt
C(=C\n1nnc2ccccc21)/c1ccc[nH]1,30,nt,nt,nt,nt,nt,nt
COc1cc(/C=C/c2ccc3cccc(OC)c3n2)c(O)c([N+](=O)[O-])c1,12,55*[inhibitor],-15,50*[inhibitor],94,-7,92
COc1ccc(C2=NN(C(=O)CSc3nc4ccccc4s3)C(c3ccc(F)cc3)C2)cc1 (stereo not given),3,83,-2,86,nt,nt,nt
SMILES,Arrestin-AP2 inh,MEKK2wt PB1 HTS,MEKK2mut PB1 HTS,MEKK3 PB1 HTS,MEKK2wt confirm,MEKK2mut confirm,MEKK3-MEK5 inh
O=c1[nH]c(SCc2ccccc2)nc2[nH]ncc12,-2,105,8,105,nt,nt,nt
Cc1nc2sccn2c(=O)c1CCN1CCC(=C(c2ccccc2)c2ccc(F)cc2)CC1,nt,157*,13,120,123,4,101
Cn1nc(C(F)(F)F)c(-c2ccc(Br)cc2)c1NC(=O)Nc1ccc(F)cc1F,-8,138*,31,133*,110,2,102
CN1CCN(CC(=O)N2c3ccccc3C(C)(c3ccc(Cl)cc3)CC2(C)C)CC1 (stereo not given),-11,112,27*,105,111,-1,100
CC(C)CNCC(=O)N1c2ccccc2Sc2ccccc21,25,1.0*[inhibitor],-42,2.0*[inhibitor],71,-9,91
CCC(CC(C)(C)O)C(=O)NNC(=S)Nc1ccccc1 (stereo not given),3,85,-7,104,nt,nt,nt
COC(=O)C1CCN(CCCOc2ccc(CN3CCN(c4ccc([N+](=O)[O-])cc4)CC3)cc2)CC1,-19,141*,30,106,110,4,98
OCc1cn(-c2ccccc2)nc1-c1ccc(-c2nn(-c3ccccc3)cc2CO)cc1,21,94,-8,92,nt,nt,nt
Cc1ccccc1OCc1n[nH]c(=S)n1-c1cccc(Cl)c1,-12,111,24*,112,103,-2,102
O=C1CCCc2nc(NCc3ccco3)ncc21,22,111,24*,112,101,0,98
Cc1ccc(N(C(=O)CS(=O)CC(=O)Nc2ccc(F)cc2)C(C(=O)NC2CCCCC2)c2ccco2)cc1 (stereo not given),-3,105,0,132*,99,7,102
CC(C(=O)OCC(=O)N1CCN(c2ccccc2)CC1)N1C(=O)c2ccccc2C1=O (stereo not given),-2,nt,nt,nt,nt,nt,nt
CCN(CC)CC#CCC(O)(c1ccccc1)C1CCCC1 (stereo not given),17,46*[inhibitor],-2,95,116,4,106
O=c1c(Oc2ccccc2)coc2cc(O)cc(O)c12,-1,104,2,101,nt,nt,nt
O=C(NC1CCCCC1)c1cc(S(=O)(=O)N2CCCC2)ccc1Cl,-6,104,2,101,nt,nt,nt
CCCCOC(=O)c1ccc(NC(=O)C(=O)NCc2ccco2)cc1,6,110,0,136*,88,-13,91
COC(=O)C1=C(NC(=O)c2ccccc2C)CCS1,43,54,-15,46*[inhibitor],89,-30,92
COc1ccc(CCNCc2cc(C)n(-c3ccc(OC)cc3)c2C)cc1,13,184*,61*,97,148,22,99
CNC(=O)CSc1nnc(-c2ccco2)n1-c1cccc(C)c1C,-1,98,0,100,nt,nt,nt
Fc1ccc(-n2cc(CNCCc3cccnc3)c(-c3ccccc3Cl)n2)cc1,48,221*,66*,108,127,10,101
